According to ChEMBL document CHEMBL1155534, “Tetracyclic sulfones as potent gamma-secretase inhibitors: synthesis and structure-activity relationship studies” (Bioorg Med Chem Lett, 2010):

Tests used:
[1] = Inhibition of gamma secretase
[2] = Inhibition of gamma-secretase-mediated cleavage of human APP expressed in HEK293 cells assessed as reduction in amyloid beta40 production; format: cell-based
Outline: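 HEK293 cells expressing human APP carrying Swedish and London mutations, in fresh medium with inhibitor for 4 h. Aβ40 in conditioned medium measured by ECL; IC50 derived.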

[3] = Inhibition of gamma-secretase-mediated cleavage of human APP expressed in HEK293 cells assessed as reduction in amyloid beta42 production; format: cell-based
[4] = Clearance in human hepatocyte pre million cells; format: ADME, cell-based, Liver; conditions: hepatocytes
[5] = Plasma protein binding in human; format: ADME, cell-free; conditions: read-out: PPB (converted)
Mus musculus [6] = assay: Reduction in amyloid beta 40 level in non-transgenic mouse brain at 10 mg/kg, po; format: ADME, organism-based; set-up: dose 10 mg/kg, route oral; scale not given: the % may be the effect or the level left; conditions: in vivo
Outline: (§1)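 Non-transgenic mice given 10 mg/kg orally; Aβ40 reduction expressed as percent relative to vehicle controls, mean values (n = 5).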

hERG (KCNH2) = hERG (KCNH2) (Homo sapiens, UniProt Q12809); assay: Inhibition of human ERG assessed as rubidium efflux at 5 ug/ml
Mus musculus [7] = assay: Reduction in amyloid beta 40 level in non-transgenic mouse plasma at 10 mg/kg, po; format: ADME, organism-based; set-up: dose 10 mg/kg, route oral; scale not given: the % may be the effect or the level left; conditions: in vivo; outline: as §1

Sequence of hERG (KCNH2) (Q12809 whole entry): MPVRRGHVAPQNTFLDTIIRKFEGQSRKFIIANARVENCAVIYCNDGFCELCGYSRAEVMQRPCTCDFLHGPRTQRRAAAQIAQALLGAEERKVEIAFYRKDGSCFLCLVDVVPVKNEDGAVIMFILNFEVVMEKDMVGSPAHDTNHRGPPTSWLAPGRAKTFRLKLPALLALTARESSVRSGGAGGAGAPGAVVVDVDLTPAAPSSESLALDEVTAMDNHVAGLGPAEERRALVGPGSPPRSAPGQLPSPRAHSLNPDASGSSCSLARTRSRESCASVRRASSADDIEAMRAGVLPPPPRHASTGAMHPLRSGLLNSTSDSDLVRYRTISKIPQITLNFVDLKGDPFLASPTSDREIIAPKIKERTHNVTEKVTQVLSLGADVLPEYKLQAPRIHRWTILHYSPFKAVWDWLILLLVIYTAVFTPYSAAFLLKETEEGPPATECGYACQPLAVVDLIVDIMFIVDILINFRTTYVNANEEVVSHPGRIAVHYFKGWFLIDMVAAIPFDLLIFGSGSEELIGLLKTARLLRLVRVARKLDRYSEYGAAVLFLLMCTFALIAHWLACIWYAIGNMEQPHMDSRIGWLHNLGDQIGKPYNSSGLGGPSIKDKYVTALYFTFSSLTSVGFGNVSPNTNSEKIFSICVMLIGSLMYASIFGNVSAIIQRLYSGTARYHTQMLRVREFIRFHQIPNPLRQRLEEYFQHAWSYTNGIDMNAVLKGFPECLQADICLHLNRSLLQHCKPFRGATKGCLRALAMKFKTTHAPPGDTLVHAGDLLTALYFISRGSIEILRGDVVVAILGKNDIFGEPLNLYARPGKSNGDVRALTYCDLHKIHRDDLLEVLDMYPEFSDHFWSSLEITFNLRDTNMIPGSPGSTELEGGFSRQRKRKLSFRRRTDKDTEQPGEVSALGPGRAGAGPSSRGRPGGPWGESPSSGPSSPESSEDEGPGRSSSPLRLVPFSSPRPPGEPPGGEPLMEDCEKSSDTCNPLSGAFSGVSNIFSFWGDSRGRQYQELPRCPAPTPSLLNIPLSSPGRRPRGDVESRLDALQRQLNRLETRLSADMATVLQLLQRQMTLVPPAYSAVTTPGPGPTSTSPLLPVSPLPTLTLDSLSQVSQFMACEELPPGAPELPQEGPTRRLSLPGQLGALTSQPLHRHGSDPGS

| Compound | IC50 [1] [nM] | IC50 [2] [nM] | IC50 [3] [nM] | hepatocyte CLint [4] [µL/min/1e6 cells] | fraction unbound [5] | Activity (Mus musculus [6]) [%] | inhibition at 5 ug/ml (hERG (KCNH2)) [%] | Activity (Mus musculus [7]) [%] |
| --- | --- | --- | --- | --- | --- | --- | --- | --- |
| O=S1(=O)N[C@@H]2CC[C@@]3(S(=O)(=O)c4ccc(C(F)(F)F)cc4)c4c(F)ccc(F)c4OC[C@H]3[C@@H]2CC1CCCO (stereo not given in full) | 9.5 | 3.8 | 4.9 |  |  |  |  |  |
| O=S1(=O)N[C@@H]2CC[C@@]3(S(=O)(=O)c4ccc(C(F)(F)F)cc4)c4c(F)ccc(F)c4OC[C@H]3[C@@H]2CC1CCN1CCCC1 (stereo not given in full) | 45.5 |  |  |  |  |  |  |  |
| C/C=C/CC1C[C@@H]2[C@@H](CC[C@@]3(S(=O)(=O)c4ccc(C(F)(F)F)cc4)c4c(F)ccc(F)c4OC[C@@H]23)NS1(=O)=O (stereo not given in full) | 14.6 |  |  |  |  |  |  |  |
| NC(=O)CC1C[C@@H]2[C@@H](CC[C@@]3(S(=O)(=O)c4ccc(C(F)(F)F)cc4)c4c(F)ccc(F)c4OC[C@@H]23)NS1(=O)=O (stereo not given in full) |  |  | 4 |  |  |  |  |  |
| O=S1(=O)CC[C@@H]2[C@@H](CC[C@@]3(S(=O)(=O)c4ccc(C(F)(F)F)cc4)c4c(F)ccc(F)c4OC[C@@H]23)N1 | 30 |  |  |  |  |  |  |  |
| COCC1C[C@@H]2[C@@H](CC[C@@]3(S(=O)(=O)c4ccc(C(F)(F)F)cc4)c4c(F)ccc(F)c4OC[C@@H]23)NS1(=O)=O (stereo not given in full) | 9 | 7.8 | 8 |  |  |  |  |  |
| C=CCC1C[C@@H]2[C@@H](CC[C@@]3(S(=O)(=O)c4ccc(C(F)(F)F)cc4)c4c(F)ccc(F)c4OC[C@@H]23)NS1(=O)=O (stereo not given in full) | 7.7 | 7 | 2 |  |  |  |  |  |
| O=C(O)CC1C[C@@H]2[C@@H](CC[C@@]3(S(=O)(=O)c4ccc(C(F)(F)F)cc4)c4c(F)ccc(F)c4OC[C@@H]23)NS1(=O)=O (stereo not given in full) | 48.3 | 930 | 1200 |  |  |  |  |  |
| O=S1(=O)N[C@@H]2CC[C@@]3(S(=O)(=O)c4ccc(C(F)(F)F)cc4)c4c(F)ccc(F)c4OC[C@H]3[C@@H]2CC1CCN1CCOCC1 (stereo not given in full) | 48.4 |  |  |  |  |  |  |  |
| O=S1(=O)N[C@@H]2CC[C@@]3(S(=O)(=O)c4ccc(C(F)(F)F)cc4)c4c(F)ccc(F)c4OC[C@H]3[C@@H]2CC1C/C=C/c1ccccc1 (stereo not given in full) | 60.9 |  |  |  |  |  |  |  |
| C[C@@H]1C[C@@H]2[C@@H](CC[C@@]3(S(=O)(=O)c4ccc(C(F)(F)F)cc4)c4c(F)ccc(F)c4OC[C@@H]23)NS1(=O)=O | 1.6 | 1 | 0.5 | 0.4 | 0.027 | 57 | 4 | 72 |
| CCCC1C[C@@H]2[C@@H](CC[C@@]3(S(=O)(=O)c4ccc(C(F)(F)F)cc4)c4c(F)ccc(F)c4OC[C@@H]23)NS1(=O)=O (stereo not given in full) | 5.5 | 3 | 1 |  |  |  |  |  |
| CC[C@@H]1C[C@@H]2[C@@H](CC[C@@]3(S(=O)(=O)c4ccc(C(F)(F)F)cc4)c4c(F)ccc(F)c4OC[C@@H]23)NS1(=O)=O | 1.9 | 5 | 2 | 0.3 | 0.019 | 42 | 10 | 84 |
| O=C(O)CCC1C[C@@H]2[C@@H](CC[C@@]3(S(=O)(=O)c4ccc(C(F)(F)F)cc4)c4c(F)ccc(F)c4OC[C@@H]23)NS1(=O)=O (stereo not given in full) | 17 | 40.6 | 64 |  |  |  |  |  |
